High-throughput results deposited in PubChem by several laboratories.
Compounds with a hit are over-represented: about 3.7% of the library has one in this group of screens.
RAM inhibit: inhibitors of the yeast RAM network; inhibition, % at 50 µM; S. cerevisiae dse1pr::URA3 reporter, 5-FOA growth OD615, 2 d; analog-sensitive cbk1-as2 kinase mutant strain; AID 868; 190,000 tested, 1.8% active;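 active = inhibition above a set limit, 3 SD over mean compound inhibition, cut at about 8.4% in these data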;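 note: 0% = DMSO-only wells with no growth and 100% = 10 µM 1-NA-PP1 full growth; inhibition rescues growth on 5-FOA so higher OD means more RAM inhibition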
Yeast lifespan up: yeast lifespan extension; S. cerevisiae growth with nicotinamide, OD615; deaD strain in restrictive glucose medium; inhibition of the nicotinamide effect, % at 10 µM; 130,000 tested, 0.68% active; AID 775;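 active = inhibition above a set limit, placed 3 SD over the median of all compounds, cut at about 26% in these data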;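 note: 0% = nicotinamide-treated wells and 100% = cells grown without nicotinamide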
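assay system = DeaD-strain S. cerevisiae | buffer or medium = restrictive glucose medium | reagent = 1.5 mM nicotinamide | compound = 10 µM single point, 0.25% DMSO | incubation = 48 h compound exposure at 30 °C, humidified | signal = OD615 measurement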
Efa HMGR inh: blocks class II HMG-CoA reductase of Enterococcus faecalis; inhibition, % at 10 µM; 190,000 tested, 0.41% active; AID 1066; purified E. faecalis HMGR, NADPH absorbance 340 nm kinetic;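 active = inhibition above a set limit, the median over all tested compounds plus 3 SD, cut at about 9.5% in these data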;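 note: enzyme runs in reverse so mevalonate oxidation gives rising NADPH absorbance; 0% = complete reaction with DMSO and 100% = background rate lacking mevalonate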
Yeast growth inh: yeast BB579 growth reduction in restrictive medium; 140,000 tested, 0.51% active; inhibition, % at 10 µM; S. cerevisiae BB579 growth, OD615, 48 h;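 active = inhibition above a set limit, 3 SD over the mean compound inhibition, cut at about 44% in these data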
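System: DeaD yeast strain BB579; buffer or medium: CSMM-D dextrose restrictive medium; technique: OD at 615 nm; schedule: 4 h cell preincubation, 48 h compound exposure, 30 °C humidified; doses: single 10 µM dose; controls: amphotericin B 10 µg/mL, positive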
Insulin prom inh: TRM-6 insulin promoter activity inhibition; AID 1273; TRM-6 cells, insulin promoter-eGFP reporter, imaging; reporter expression induced with tamoxifen; 130,000 tested, 0.9% active; inhibition, % at 2 µM;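 active = inhibition above the mean plus 3 SD, with well images judged a real hit on visual review, cut at about 60% in these data, passing the limit was not always enough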
An asterisk follows results filed as active.

Results for COc1ccc(C(=O)NC(C(=O)NCC2CCCO2)C(C)C)cc1 (stereo not given) ?
RAM inhibit: 0; Efa HMGR inh: -6; Insulin prom inh: 82*

What do the screens show for `CN1C(=O)C2(N=c3ccccc3=N2)c2ccccc21`?
RAM inhibit: 1; Yeast lifespan up: -35; Efa HMGR inh: -4; Yeast growth inh: 57*; Insulin prom inh: -23

What do the screens show for `Cc1c(Cl)cccc1NC(=S)NCC(c1cccnc1)N(C)C` (stereo not given)?
RAM inhibit: 0; Efa HMGR inh: -3; Insulin prom inh: -20

How did CC(C)(C)c1ccc(C(=O)N2CCC(=O)N(C(COCc3ccccc3)Cc3ccccc3)CC2)cc1 (stereo not given) do in these assays?
RAM inhibit: 8; Yeast lifespan up: 11; Efa HMGR inh: -6; Yeast growth inh: -18; Insulin prom inh: -35

How did Cc1ccc(S(=O)(=O)N2CCCCC2)cc1NC(=O)COC(=O)Cc1cccc(C(F)(F)F)c1 do in these assays?
RAM inhibit: 9.2*; Yeast lifespan up: 8; Efa HMGR inh: -3; Yeast growth inh: -47; Insulin prom inh: 23

How did COCCn1cnnc1SCC(=O)Nc1ccc(Br)cc1F do in these assays?
RAM inhibit: 2; Efa HMGR inh: -4; Insulin prom inh: 0

How did Cc1ccc(NC(=O)NNC(=O)c2snnc2C)cc1 do in these assays?
RAM inhibit: 2; Efa HMGR inh: -4; Insulin prom inh: 60

Results for CC1CCN(C(=O)N2c3ccccc3Sc3ccccc32)CC1 ?
RAM inhibit: 4; Yeast lifespan up: 3; Efa HMGR inh: -1; Yeast growth inh: -11; Insulin prom inh: -14

What do the screens show for `COc1cc(/C=C2\CC/C(=C\c3ccc(OCCO)c(OC)c3)C2=O)ccc1OCCO`?
RAM inhibit: 4; Efa HMGR inh: -4

Results for CCC(C)Oc1nc2ccccc2nc1NS(=O)(=O)c1ccccc1 (stereo not given) ?
RAM inhibit: 3; Yeast lifespan up: 26*; Efa HMGR inh: -6; Yeast growth inh: -39; Insulin prom inh: 40

What do the screens show for `O=[N+]([O-])c1ccc(-c2csc(N3CCc4ccccc4C3)n2)cc1`?
RAM inhibit: 8; Yeast lifespan up: -4; Efa HMGR inh: 2; Yeast growth inh: 9; Insulin prom inh: -58

Results for Cc1ncc(CN2CCCC(CCC(=O)NCc3ccc(F)c(F)c3)C2)s1 (stereo not given) ?
RAM inhibit: 1; Efa HMGR inh: 0

How did S=C(NCc1ccco1)N/N=C/c1ccccc1Cl do in these assays?
RAM inhibit: 1; Yeast lifespan up: -1; Efa HMGR inh: -4; Yeast growth inh: -23; Insulin prom inh: 33

What do the screens show for `Cc1cc(Cl)ccc1Oc1ncc(-c2ccc(Cl)cc2)cn1`?
RAM inhibit: 11*; Yeast lifespan up: -2; Efa HMGR inh: -1; Yeast growth inh: -41; Insulin prom inh: -59

How did COC(=O)c1cc(NC(=O)N2c3ccccc3Sc3ccccc32)cc(C(=O)OC)c1 do in these assays?
RAM inhibit: 9.8*; Yeast lifespan up: -5; Efa HMGR inh: -4; Yeast growth inh: -65; Insulin prom inh: -17

What do the screens show for `Nn1c(SCC(=O)NC2CCCc3ccccc32)nnc1-c1ccc(Cl)cc1Cl` (stereo not given)?
RAM inhibit: 0; Yeast lifespan up: 3; Efa HMGR inh: -3; Yeast growth inh: -22

What do the screens show for `COc1ccc(NC(=O)c2cccnc2Nc2ccc(OC)cc2)cc1`?
RAM inhibit: 1; Yeast lifespan up: -9; Efa HMGR inh: 0; Yeast growth inh: -26; Insulin prom inh: 74*

What do the screens show for `S=C(NCCc1ccccc1)Nc1cccc2cnccc12`?
RAM inhibit: 1; Efa HMGR inh: -10; Insulin prom inh: 73*

Results for Cc1cc(C(=O)CSc2nnc(N)s2)c(C)n1CCc1ccc(Cl)cc1 ?
RAM inhibit: 3; Yeast lifespan up: -13; Efa HMGR inh: 2; Yeast growth inh: -48; Insulin prom inh: -85

Results for CCOc1ccccc1-n1nnnc1SCc1nc2ccccc2s1 ?
RAM inhibit: 9.9*; Yeast lifespan up: 12; Efa HMGR inh: -2; Yeast growth inh: -65

Results for Cc1ccc(OC/C(=N\O)C(C)(C)C)c([N+](=O)[O-])c1 ?
RAM inhibit: 3; Efa HMGR inh: -12; Insulin prom inh: 27

What do the screens show for `COc1ccc(OC)c(-c2csc(N(C)C(=O)Cc3ccccc3)n2)c1`?
RAM inhibit: 9.8*; Efa HMGR inh: -6; Insulin prom inh: -6

How did O=C(COC(=O)c1ccccc1Br)NCc1ccccc1 do in these assays?
RAM inhibit: -1; Yeast lifespan up: -5; Efa HMGR inh: -9; Yeast growth inh: -2; Insulin prom inh: -41
